Experiment [1] addresses T1, D(2) dopamine receptor (Homo sapiens, UniProt P14416). The experiment is described as follows: Displacement of [3H]-Raclopride from recombinant human dopamine D2 receptor expressed in HEK293T cell membranes after 1 hr by liquid scintillation counting. Summed up: (§1)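 Membranes (20 µg) from HEK293T cells stably expressing D2R, or D2R with mGluR5. Incubated with 2.0 nM [3H]raclopride and unlabeled ligand (0.1 nM-10 µM) for 1 h at 37 °C in 50 mM Tris-HCl pH 7.4 containing NaCl, KCl, MgCl2, CaCl2 and EDTA. Nonspecific binding defined with 1 µM haloperidol. Counted by scintillation; Ki by Cheng-Prusoff; three independent assays.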
(In general: Loss of bound radioactivity is the signal in a displacement assay; it reports binding, not function.)

For experiment [2], the target named is T2, Metabotropic glutamate receptor 5 (Homo sapiens, UniProt P41594). The experiment is described as follows: Antagonist activity at mGluR5 (unknown origin) expressed in HEK293T cells assessed as inhibition of L-Glu-induced MAPK phosphorylation preincubated for 30 mins followed by agonist stimulation for 10 mins by Western blot analysis. Format: functional, cell-based. Summed up:
(§2)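 Cells stably expressing mGluR5 alone or with D2R, seeded at 400,000 per well, serum-starved overnight at about 70% confluence. Ligand pretreatment at 1 nM-10 µM for 30 min at 37 °C, then 10 µM L-glutamate for 7-10 min. RIPA lysates run on western blot; phospho-p44/42 MAPK signal normalized to total p44/42 MAPK. Mean ± SEM of three independent experiments.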
A general note: In western blotting, separated proteins are transferred to a membrane and probed.

Experiment [3] addresses T1, D(2) dopamine receptor. The experiment in a line: Displacement of [3H]-Raclopride from recombinant human dopamine D2 receptor expressed in HEK293T cell membranes co-expressing mGluR5a (unknown origin) after 1 hr by liquid scintillation counting. The gist of the method:
as §1

For experiment [4], the target named is T1, D(2) dopamine receptor. The experiment in a line: Agonist activity at human dopamine D2 receptor expressed in HEK293T cells assessed as reduction in forskolin-induced cAMP accumulation preincubated for 15 mins followed by forskolin addition by GloSensor-based assay. Format: functional, cell-based. A general note: Changes in cAMP serve as a functional read-out for many G protein-coupled receptors.

Experiment [5] deals with T3, D(2) dopamine receptor/Metabotropic glutamate receptor 5 (Homo sapiens, UniProt P14416+P41594). The experiment is described as follows: Agonist activity at human dopamine D2 receptor /mGluR5a (unknown origin) expressed in HEK293T cells assessed as reduction in forskolin-induced cAMP accumulation preincubated for 15 mins followed by forskolin addition by GloSensor-based assay. Format: functional, cell-based.

Experiment [6] deals with T3, D(2) dopamine receptor/Metabotropic glutamate receptor 5. The experiment in a line: Antagonist activity at human dopamine D2 receptor /mGluR5a (unknown origin) expressed in HEK293T cells assessed as inhibition of L-Glu-induced MAPK phosphorylation preincubated for 30 mins followed by agonist stimulation for 10 mins by Western blot analysis. Format: cell-based. Summed up: as §2

The target in experiment [7] is T2, Metabotropic glutamate receptor 5. The experiment is described as follows: Displacement of [3H]MPEP from recombinant mGluR5 (unknown origin) expressed in HEK293T cell membranes after 1 hr by liquid scintillation counting. Summed up: (§3)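 Membranes (20 µg) from cells stably expressing mGluR5, with or without D2R. Incubated with 3.0 nM [3H]MPEP and unlabeled ligand (0.1 nM-100 µM) in 50 mM Tris-HCl/2 mM MgCl2, pH 7.4, for 1 h at 25 °C. Nonspecific binding defined with 10 µM MPEP. Filtration and scintillation counting; Ki via Cheng-Prusoff; three independent assays in duplicate.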

For experiment [8] the target is unchanged. The experiment is described as follows: Displacement of [3H]MPEP from recombinant mGluR5a (unknown origin) expressed in HEK293T cell membranes co-expressing human dopamine D2 receptor after 1 hr by liquid scintillation counting. Summed up: as §3

The term Ki denotes the dissociation constant of the complex between target and ligand, obtained from inhibition or displacement. For orientation: IC50 means the midpoint of a concentration-inhibition curve. The EC50 is the concentration at which the effect is half-maximal.

T2 sequence (P41594 whole entry): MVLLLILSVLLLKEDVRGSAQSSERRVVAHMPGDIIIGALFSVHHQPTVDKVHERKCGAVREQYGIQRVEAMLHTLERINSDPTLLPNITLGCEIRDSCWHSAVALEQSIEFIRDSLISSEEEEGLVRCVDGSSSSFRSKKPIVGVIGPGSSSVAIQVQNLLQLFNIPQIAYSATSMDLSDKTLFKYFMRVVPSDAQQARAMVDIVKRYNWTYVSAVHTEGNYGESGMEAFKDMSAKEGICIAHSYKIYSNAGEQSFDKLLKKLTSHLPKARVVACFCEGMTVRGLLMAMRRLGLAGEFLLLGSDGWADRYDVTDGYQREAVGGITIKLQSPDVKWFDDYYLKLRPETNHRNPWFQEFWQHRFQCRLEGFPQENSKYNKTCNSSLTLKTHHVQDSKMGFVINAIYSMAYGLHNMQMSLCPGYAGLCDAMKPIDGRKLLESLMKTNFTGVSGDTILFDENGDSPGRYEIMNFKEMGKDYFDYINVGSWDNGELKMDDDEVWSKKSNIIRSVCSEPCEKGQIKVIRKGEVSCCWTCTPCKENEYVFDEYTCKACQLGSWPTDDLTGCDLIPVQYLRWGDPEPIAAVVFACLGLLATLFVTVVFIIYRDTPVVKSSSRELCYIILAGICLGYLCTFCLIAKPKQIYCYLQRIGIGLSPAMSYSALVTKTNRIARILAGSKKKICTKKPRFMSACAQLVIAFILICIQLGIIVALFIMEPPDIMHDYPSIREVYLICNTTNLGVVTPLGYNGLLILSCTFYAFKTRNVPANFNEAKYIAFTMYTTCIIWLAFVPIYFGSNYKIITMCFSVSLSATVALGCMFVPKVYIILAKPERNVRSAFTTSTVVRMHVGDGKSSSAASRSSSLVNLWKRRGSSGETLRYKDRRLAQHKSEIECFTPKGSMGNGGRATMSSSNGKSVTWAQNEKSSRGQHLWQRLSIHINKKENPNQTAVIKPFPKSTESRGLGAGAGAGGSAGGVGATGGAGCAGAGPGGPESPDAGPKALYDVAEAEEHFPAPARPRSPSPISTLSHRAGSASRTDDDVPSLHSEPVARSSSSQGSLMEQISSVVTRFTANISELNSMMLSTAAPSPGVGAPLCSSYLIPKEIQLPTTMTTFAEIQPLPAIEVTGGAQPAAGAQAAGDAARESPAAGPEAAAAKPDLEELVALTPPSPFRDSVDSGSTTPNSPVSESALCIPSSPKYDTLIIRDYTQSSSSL
T1 sequence (P14416 whole entry): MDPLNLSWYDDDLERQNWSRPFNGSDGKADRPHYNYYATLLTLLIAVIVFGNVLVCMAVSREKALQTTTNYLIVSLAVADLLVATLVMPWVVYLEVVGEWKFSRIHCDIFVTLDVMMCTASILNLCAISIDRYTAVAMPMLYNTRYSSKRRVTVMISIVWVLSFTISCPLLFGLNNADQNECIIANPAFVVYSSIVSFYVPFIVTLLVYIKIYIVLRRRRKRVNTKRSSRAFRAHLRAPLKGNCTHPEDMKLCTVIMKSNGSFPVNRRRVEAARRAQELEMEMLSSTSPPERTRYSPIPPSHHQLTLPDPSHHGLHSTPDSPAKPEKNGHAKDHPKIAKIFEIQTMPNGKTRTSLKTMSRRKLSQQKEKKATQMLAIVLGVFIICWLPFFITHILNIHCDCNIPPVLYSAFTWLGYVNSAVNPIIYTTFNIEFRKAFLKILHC
T3 sequence (P14416 whole entry): as above
T3 sequence (P41594 whole entry): as the sequence (P41594 whole entry) above

Consider `COc1cc(CN2CCN(c3ccccc3OC)CC2)ccc1OCc1cn(CCOCCOCCOCCOCCOCCNC(=O)COc2cccc(C#Cc3csc(C)n3)c2)nn1`, for which the inhibition constant Ki is 0.352 µM at D(2) dopamine receptor [1] and 0.186 µM on D(2) dopamine receptor [3]. Also, the IC50 in experiment [2] was 0.9 µM.

Consider `CCCN(CCc1ccc(NC(=O)CCc2cn(CCCCCCNC(=O)COc3cncc(C#Cc4csc(C)n4)c3)nn2)cc1)C1CCc2c(O)cccc2C1` (stereo unspecified), for which the EC50 at D(2) dopamine receptor [4] (read-out: EC50) is 0.0076 µM; in experiment [5] (read-out: EC50) it was 0.02 µM. Moreover, the Ki on D(2) dopamine receptor [1] amounted to 0.295 µM; at D(2) dopamine receptor [3], 0.142 µM. In experiment [2], the IC50 is 1.6 µM.

`COc1cc(CN2CCN(c3ccccc3OC)CC2)ccc1OCc1cn(CCCCCCCCN(C)CCCCCNC(=O)COc2cccc(C#Cc3csc(C)n3)c2)nn1`: the Ki at D(2) dopamine receptor [1] stood at 0.147 µM; at D(2) dopamine receptor [3], 0.094 µM. Also, the IC50 in experiment [2] stood at 0.24 µM.

As to `COc1cc(CN2CCN(c3ccccc3OC)CC2)ccc1OCc1cn(CCCCCCCCCCN(C)CCCCCNC(=O)COc2cccc(C#Cc3csc(C)n3)c2)nn1`, the values for the Ki at D(2) dopamine receptor [1] and at D(2) dopamine receptor [3] were 0.398 µM and 0.252 µM, respectively. Further, the IC50 in experiment [2] was 0.31 µM.

As for `CCCN(CCc1ccc(NC(=O)CCc2cn(CCCCCCCCN(C)CCCCCNC(=O)COc3cncc(C#Cc4csc(C)n4)c3)nn2)cc1)C1CCc2c(O)cccc2C1` (stereo unspecified), the EC50 was found to be 0.0033 µM at D(2) dopamine receptor [4] (read-out: EC50) and 0.0015 µM in experiment [5] (read-out: EC50). The IC50 stood at 0.62 µM in experiment [6] and 0.17 µM in experiment [2]. Moreover, the Ki on D(2) dopamine receptor [1] is 0.05 µM; in experiment [7], 2.3 µM; in experiment [8], 1.1 µM; at D(2) dopamine receptor [3], 0.013 µM.

With `C#CCCC(=O)Nc1ccc(CCN(CCC)C2CCc3c(O)cccc3C2)cc1` (stereo unspecified), the EC50 amounted to 0.003 µM at D(2) dopamine receptor [4] (read-out: EC50) and 0.0065 µM in experiment [5] (read-out: EC50). Moreover, the figures for the Ki at D(2) dopamine receptor [1] and on D(2) dopamine receptor [3] were 0.017 µM and 0.019 µM, respectively.

Turning to `COc1cc(CN2CCN(c3ccccc3OC)CC2)ccc1OCc1cn(CCCCCCCCCCN(C)CCCCCNC(=O)COc2cncc(C#Cc3csc(C)n3)c2)nn1`, the figures for the Ki on D(2) dopamine receptor [1] and at D(2) dopamine receptor [3] were 0.303 µM and 0.115 µM, respectively. For the same compound, the IC50 in experiment [2] came out at 0.45 µM.

`Cc1nc(C#Cc2cncc(OCC(=O)NCCCCCN(C)CCCCCCCCN=[N+]=[N-])c2)cs1`: the values for the IC50 in experiment [6] and in experiment [2] were 4.5 µM and 2.6 µM, respectively. The Ki in experiment [7] was 5.8 µM; in experiment [8], 5.7 µM.

For `CCCN(CCc1ccc(NC(=O)CCc2cn(CCCCCCCCCCN(C)CCCCCNC(=O)COc3cncc(C#Cc4csc(C)n4)c3)nn2)cc1)C1CCc2c(O)cccc2C1` (stereo unspecified), the EC50 amounted to 0.0055 µM on D(2) dopamine receptor [4] (read-out: EC50) and 0.032 µM in experiment [5] (read-out: EC50). In addition, the Ki turned out to be 0.079 µM at D(2) dopamine receptor [1] and 0.171 µM at D(2) dopamine receptor [3]. The IC50 in experiment [2] was 0.32 µM.

Take `COc1cc(CN2CCN(c3ccccc3OC)CC2)ccc1OCc1cn(CCCCCCCCN(C)CCCCCNC(=O)COc2cncc(C#Cc3csc(C)n3)c2)nn1`: the IC50 in experiment [6] is 1.8 µM; in experiment [2], 0.11 µM. Besides, the Ki at D(2) dopamine receptor [1] turned out to be 0.132 µM; in experiment [7] it was 1 µM; in experiment [8], 1.3 µM; on D(2) dopamine receptor [3] it was 0.045 µM.

For `COc1cc(CN2CCN(c3ccccc3OC)CC2)ccc1OCc1cn(CCOCCOCCOCCNC(=O)COc2cccc(C#Cc3csc(C)n3)c2)nn1`, the results for the Ki at D(2) dopamine receptor [1] and on D(2) dopamine receptor [3] were 0.438 µM and 0.251 µM, respectively. Besides, in experiment [2], the IC50 is 1.2 µM.

In the case of `C#CCOc1ccc(CN2CCN(c3ccccc3OC)CC2)cc1OC`, the EC50 entry (on D(2) dopamine receptor [4]; in experiment [5]) was “Not Active” throughout. Also, the values for the Ki at D(2) dopamine receptor [1] and at D(2) dopamine receptor [3] were 0.077 µM and 0.069 µM, respectively.

Source of the values: ChEMBL document CHEMBL4229559, “Synthesis toward Bivalent Ligands for the Dopamine D2 and Metabotropic Glutamate 5 Receptors” (J Med Chem, 2018).
